Source: ChEMBL document CHEMBL1268907, “Synthesis and evaluation of benzoxazole derivatives as 5-lipoxygenase inhibitors” (Bioorg Med Chem, 2010)
Values belong to the compound of their own block, whether it stands above or below them. Calls of active or inactive are those of the source. The calls are words filed in the database; no cut-off is given here.

What was measured:
Mus musculus [1] = assay: Antiasthamatic activity against ovalbumin-induced airway hyperresponsiveness mouse model assessed as reduction of bronchoalveolar lavage fluid IL-5 level at 30 mg/kg, po measured 48 hrs after ovalbumin challenge; type: functional, Lung
Outline: (§1)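 OVA sensitization i.p. (20 µg OVA with 2 mg aluminum hydroxide in PBS pH 7.4, days 0 and 11), then airway challenge with 1% OVA aerosol for 20 min on days 19, 20, 21 and 25. Compound given orally at 30 mg/kg. BALF collected 48 h after last challenge by three 0.5 mL ice-cold PBS lavages and centrifuged. IL-4, IL-5 and IL-13 measured by mouse ELISA (detection limit 250 pg/mL). n = 5–6 per group, mean ± SEM.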

Mus musculus [2] = assay: Antiasthamatic activity against ovalbumin-induced airway hyperresponsiveness mouse model assessed as reduction of increase in penh value at 30 mg/kg, po administered 24 hrs after last ovalbumin challenge measured after 24 hrs by plethysmography; type: functional, organism-based; parameters: dose 30 mg/kg
Outline: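 OVA/alum-sensitized mice (i.p., days 0 and 11) challenged with 1% OVA aerosol, given 30 mg/kg orally. 24 h after final aerosol, whole-body plethysmography was run: PBS aerosol, then methacholine 12.5, 25 and 50 mg/mL for 3 min each, with 5 min recording per step. Peak Penh at each dose expressed as % of basal PBS Penh.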

Mus musculus [3] = assay: Antiasthamatic activity against ovalbumin-induced airway hyperresponsiveness mouse model assessed as reduction of eosinophils infiltration at 30 mg/kg, po measured 48 hrs after ovalbumin challenge; type: functional, organism-based; parameters: dose 30 mg/kg
Outline: (§2)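 Mice sensitized i.p. with OVA/alum on days 0 and 11 and challenged with 1% OVA aerosol on days 19–21 and 25. Oral dosing at 30 mg/kg. Lungs taken 48 h after last challenge, fixed 24 h in 10% neutral-buffered formalin, paraffin-embedded, cut at 4 µm and H&E stained. Peribronchial/perivascular infiltration scored 0–3 blind by two independent investigators.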

Mus musculus [4] = assay: Antiasthamatic activity against ovalbumin-induced airway hyperresponsiveness mouse model assessed as reduction of plasma IgE level at 30 mg/kg, po measured 48 hrs after ovalbumin challenge (reference value: 41.82 +/- 10.57 ng/ml); type: functional
Mus musculus [5] = assay: Antiasthamatic activity against ovalbumin-induced airway hyperresponsiveness mouse model assessed as reduction of mononuclear cells infiltration at 30 mg/kg, po measured 48 hrs after ovalbumin challenge; type: functional, organism-based; parameters: dose 30 mg/kg; outline: as §2
Mus musculus [6] = assay: Antiasthamatic activity against ovalbumin-induced airway hyperresponsiveness mouse model assessed as reduction of bronchoalveolar lavage fluid IL-4 level at 30 mg/kg, po measured 48 hrs after ovalbumin challenge; type: functional, Lung; outline: as §1
Mus musculus [7] = assay: Antiasthamatic activity against ovalbumin-induced airway hyperresponsiveness mouse model assessed as reduction of bronchoalveolar lavage fluid IL-13 level at 30 mg/kg, po measured 48 hrs after ovalbumin challenge; type: functional, Lung; outline: as §1
[8] = molecular target: T1, Polyunsaturated fatty acid 5-lipoxygenase (Mus musculus, UniProt P48999); assay: Inhibition of 5-lipoxygenase in BALB/c mouse BMMC assessed as LTC4 release after 20 mins by enzyme immunoassay
T1 sequence (P48999 whole entry): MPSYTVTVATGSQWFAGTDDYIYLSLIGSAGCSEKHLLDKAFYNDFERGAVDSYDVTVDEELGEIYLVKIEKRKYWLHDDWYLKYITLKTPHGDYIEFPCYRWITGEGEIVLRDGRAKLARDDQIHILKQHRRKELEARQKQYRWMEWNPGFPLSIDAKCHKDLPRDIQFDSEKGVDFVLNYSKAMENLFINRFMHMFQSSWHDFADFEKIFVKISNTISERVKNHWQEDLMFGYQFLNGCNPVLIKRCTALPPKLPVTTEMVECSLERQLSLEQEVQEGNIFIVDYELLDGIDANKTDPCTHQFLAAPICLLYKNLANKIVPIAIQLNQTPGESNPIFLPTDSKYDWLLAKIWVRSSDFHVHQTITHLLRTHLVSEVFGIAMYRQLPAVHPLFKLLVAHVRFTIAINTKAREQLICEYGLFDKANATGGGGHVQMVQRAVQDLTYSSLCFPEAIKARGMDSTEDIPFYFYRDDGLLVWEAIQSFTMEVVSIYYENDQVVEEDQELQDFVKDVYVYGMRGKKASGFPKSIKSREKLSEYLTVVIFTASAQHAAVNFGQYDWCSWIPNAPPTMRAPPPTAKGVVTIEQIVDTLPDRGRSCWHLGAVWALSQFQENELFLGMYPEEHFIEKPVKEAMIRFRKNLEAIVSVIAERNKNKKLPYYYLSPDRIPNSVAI
Outline: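 Bone marrow mast cells from male Balb/c mice, cultured up to 4 weeks in enriched RPMI + 10% FBS + IL-3 (2 ng/mL); >98% purity by toluidine blue staining. Cells at 1×10^6/mL pre-incubated with compound in DMSO (final <0.5%) for 30 min at 37 °C, then stimulated with SCF 100 ng/mL for 20 min. Supernatant LTC4 measured by EIA in triplicate; % reduction calculated.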

SMILES: CCc1ccc(Nc2nc3cc(Cl)ccc3o2)cc1
Activity (Mus musculus [1]): 110.91 ng/mL | Activity (Mus musculus [2]): Active | Activity (Mus musculus [3]): Active | Activity (Mus musculus [4]): 25.44 ng/mL | Activity (Mus musculus [5]): Active | Activity (Mus musculus [6]): 163.49 ng/mL | Activity (Mus musculus [7]): 71.91 ng/mL

SMILES: COc1ccc2oc(Nc3ccc(SC)cc3)nc2c1
IC50 [8]: 2.77 µM

SMILES: COc1ccc2oc(Nc3ccc(C(C)C)cc3)nc2c1
IC50 [8]: 2.64 µM

SMILES: COc1ccc2oc(Nc3cccc(Br)c3)nc2c1
IC50 [8]: 2.03 µM

SMILES: COc1ccc2oc(Nc3ccccc3)nc2c1
IC50 [8]: 7.88 µM

SMILES: CSc1ccc(Nc2nc3cc(C)ccc3o2)cc1
IC50 [8]: 7.31 µM

SMILES: Clc1ccc2oc(Nc3ccccc3)nc2c1
IC50 [8]: 4.5 µM

The next lines start with results.

IC50 [8]: 6.83 µM
SMILES: COc1cccc(Nc2nc3cc(C)ccc3o2)c1

IC50 [8]: 0.12 µM
SMILES: CCc1ccc(Nc2nc3cc(C)ccc3o2)cc1
Activity (Mus musculus [1]): 116.92 ng/mL | Activity (Mus musculus [2]): Active | Activity (Mus musculus [3]): Active | Activity (Mus musculus [4]): 19.21 ng/mL | Activity (Mus musculus [5]): Active | Activity (Mus musculus [6]): 198.34 ng/mL | Activity (Mus musculus [7]): 64.3 ng/mL

IC50 [8]: 5.66 µM
SMILES: CCc1ccccc1Nc1nc2cc(C)ccc2o1

IC50 [8]: 4.6 µM
SMILES: Cc1ccc2oc(Nc3ccccc3)nc2c1
